Shown are actives, neighbours in structure and some others; about 3.8% of the full set was active somewhere.
SIRT5 inh – sirtuin-5 (human) deacylase inhibition | AID 652115 | Purified SirT5, succinyl-peptide AMC, trypsin-coupled fluorescence | Q9NXA8 | 330,000 compounds, 1.1% hits | inhibition, % at 15 µM; in the data active = inhibition above about 15%
Target sequence (Q9NXA8 whole entry, looked up): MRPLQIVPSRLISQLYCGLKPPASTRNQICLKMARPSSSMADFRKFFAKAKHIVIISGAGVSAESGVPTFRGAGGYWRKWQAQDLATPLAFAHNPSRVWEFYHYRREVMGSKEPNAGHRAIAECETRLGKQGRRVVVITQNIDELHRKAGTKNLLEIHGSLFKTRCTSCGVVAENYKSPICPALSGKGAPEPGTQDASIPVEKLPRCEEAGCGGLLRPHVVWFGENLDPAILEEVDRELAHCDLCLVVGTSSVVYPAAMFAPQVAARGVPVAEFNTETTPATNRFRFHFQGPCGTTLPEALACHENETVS
DENV2 CPE rescue – DENV2-induced cell death inhibition; DENV2-infected cells, cytopathic effect rescue, plate reader; CPE inhibition, % at 9.99 µM; 350,000 compounds, 1.7% hits; AID 651640; in the data active = CPE inhibition above about 20%, passing the limit was not always enough; tested in BHK-21 cells;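 also: 0% = median of neutral control wells and 100% = median of positive control wells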
Xi reactivation – reactivates the inactive X chromosome in mouse fibroblasts | 360,000 compounds, 0.055% hits | XiGFP mouse fibroblasts, % GFP-positive cells imaging, 3 d; cells co-treated with 5-aza-dC sensitizer; scaled so ellipticine positive control = 100% | activation, % at 7.58 µM;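 active = mean normalized replicate activation at least 10% and every replicate at or above 10%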;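 also: 0% = median of on-plate neutral control wells and 100% = ellipticine 6 µM median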
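Material: SV40-immortalized XiGFP fibroblast cells, line 68-5-11 | Buffer or medium: DMEM containing 5-aza-dC | Dosing: One concentration, pinned | Times: 3 d treatment, 15 min room-temperature fixation | Controls: Ellipticine 6 µM positive control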
FGF22 binding-1 – binders of recombinant human FGF22 by thermal shift; Q9HCT0; SYPRO orange fluorescence; percent of sucrose octasulfate shift, DMSO zero; activity (Tm shift, normalised), % at 9.99 µM; 340,000 compounds, 1.5% hits; AID 651658;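 active = mean Tm shift, scaled 0 neutral to 100 positive control, at about 1.3% or above, every replicate too, limit read from the data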
Target sequence (Q9HCT0 whole entry, looked up): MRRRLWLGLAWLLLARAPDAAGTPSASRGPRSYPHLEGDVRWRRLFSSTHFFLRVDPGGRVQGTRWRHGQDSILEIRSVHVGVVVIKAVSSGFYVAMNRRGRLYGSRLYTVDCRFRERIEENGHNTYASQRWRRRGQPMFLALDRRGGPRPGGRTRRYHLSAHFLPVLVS
FN deposit inh – fibronectin deposition inhibition; AH1F fibroblasts, Alexa488-fibronectin deposition fluorescence, overnight; inhibition, % at 12.6 µM; 350,000 compounds, 0.086% hits; AID 743247;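 active = mean inhibition across replicates of 30% or more, regardless of how many single replicates reach that level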;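 also: positive control wells lacked labelled fibronectin entirely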
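Material: AH1F fibroblast monolayer depositing Alexa488-labelled fibronectin into matrix | Input: 10000 AH1F cells/well | Medium: DMEM plus 2% serum, read in PBS | Reagent: Alexa488-fibronectin, 24 nM final in well | Compound dosing: One dose per compound, pinned | Schedule: 1 h adhesion, overnight exposure | Measured by: Fluorescence at 485 nm excitation, 525 nm emission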
ARNT-TACC3 inh – disruptors of human ARNT/TACC3 interaction. inhibition, % at 9.99 µM. AlphaScreen His-ARNT PAS-B/GST-TACC3 binding, luminescence; TACC3 fragment carries E629A point mutation. 390,000 compounds, 0.66% hits. Q9Y6A5. AID 623870;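 active = mean inhibition of replicates at least 50% and at least half of replicates each reaching 50%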;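 also: 0% = complete ARNT plus TACC3 wells and 100% = ARNT alone without TACC3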
FGF22 binding-2 – binds human FGF22 shifting its melting temperature; recombinant FGF22 thermal shift, SYPRO orange fluorescence; shares compounds with FGF22 binding-1; 1,000 compounds, 2% hits; thermal shift activity, °C (ΔTm) at 38 µM;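 active = fitted rise in melting shift crosses a set limit at or below the top valid dose tested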
FGF22 TSA DP – FGF22 (human) binding by thermal shift; 50 tested, under 10 active; AID 743017; Thermal shift assay, SYPRO orange, melting temperature shift; Tm shift (activity), % at 38 µM; shares compounds with FGF22 binding-1;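 active = compounds whose fitted dose curve of melting temperature shift rises past a set threshold within the tested doses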
SYPRO no-protein – shows thermal shift signal without protein, FGF22 counter-screen. compound-only SYPRO orange thermal shift counter-screen, no protein. shares compounds with FGF22 binding-1. AID 743019. AC50, µM (highest dose often 38 µM). 1,000 compounds, 2% hits;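 active = rising signal whose fitted curve reaches the 0.54 level within the top valid dose, showing a melting point, actives reach about 13 µM in these data; inactive = the rest, including activity in the opposite direction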; also: value is where the raw curve crosses a fixed level and not half-maximal
Numbers without * were called inactive; i = inactive; u = inconclusive; x = not tested or not shown; [ ] = dose if it differs, or a comment.

SMILES	SIRT5 inh	DENV2 CPE rescue	Xi reactivation	FGF22 binding-1	FN deposit inh	ARNT-TACC3 inh	FGF22 binding-2	SYPRO no-protein	others
COCC(=O)N1CC2(C1)[C@@H](c1ccccc1)[C@@H](CO)N2C(=O)NC1CCCC1	x	-3	0	1.4*	-5	x	0.001	i
COc1cc(/C=N/NC(=O)c2cc3ccccc3[nH]2)ccc1O	-1	-3	0	2.7*	5	13	0.24	i	FGF22 TSA DP=0
COCCN1CCN(Cc2nc(Cc3ccc(OC)c(OC)c3)no2)CC1	-1	1	1	8.0*	4	-5	0.052	i
O=C(NNC(=O)c1ccccc1O)c1ccc(NS(=O)(=O)c2ccc(F)c(F)c2)cc1	-6	-1	0	1.8*	4	8	-0.036	i
Cc1ccc(-c2ccc([C@@H]3[C@@H](CO)N4C(=O)CN(S(=O)(=O)c5cccc(F)c5)C[C@H]34)cc2)cc1	7	0	0	x	x	x	x	x
CCCC(=O)Nc1cc(C)c2c(=O)oc3ccccc3c2n1	2	u	0	0	-6	6	x	x
Cc1cccc(S(=O)(=O)N2C[C@H]3[C@@H](c4ccccc42)[C@@H](CO)N3CC2CCOCC2)c1	1	-3	0	-1	x	-1	x	x
Cc1nc2ccc(NC(=O)c3cc([N+](=O)[O-])cc([N+](=O)[O-])c3Cl)cc2s1	1	2	0	2.1*	-4	-7	0.23	i
Cc1ccc(CN2CCNC(=O)C2CC(=O)N(C)C2CCCCC2)cc1 (configuration not stated)	0	10	0	1.5*	4	-2	0.1	i
CCCNC(=O)N1C[C@@H]2[C@H](c3ccccc31)[C@H](CO)N2Cc1ccc(F)cc1	3	-6	0	1.3*	x	1	0.051	i
O=C(CCc1ccccc1)c1c(O)cc(O)cc1O	x	u	x	21*	x	1	0.089	i
C[C@@H]1CN([C@@H](C)CO)S(=O)(=O)c2ccc(C#CC(C)(C)O)cc2O[C@H]1CN(C)Cc1ccncc1	0	18	0	0	1	-4	x	x
COc1ccc(N=NC2C(=O)N(c3ccccc3)N=C2C)cc1 (configuration not stated)	-3	-2	0	1.6*	0	x	-0.059	i
Cc1ccc(-c2ccc3c(c2)O[C@@H](CN(C)Cc2ccccn2)[C@@H](C)CN([C@H](C)CO)S3(=O)=O)cc1	8	3	2	0	x	6	x	x
Cc1cccc(OC(C)C(=O)Nc2ccc3c(c2)OCCO3)c1 (configuration not stated)	1	1	0	2.1*	x	4	-0.029	i
O=S(=O)(N[C@H]1CC[C@@H](CCn2cc(-c3ccccc3F)nn2)O[C@@H]1CO)c1ccc(F)cc1	-3	0	-1	x	x	x	x	x
O=C(c1nnsc1S(=O)(=O)c1ccc(Cl)cc1)N1CCOCC1	1	2	0	1	11	-2	x	x
CO[C@@H]1CN(C)C(=O)c2cc(NC(=O)c3ccccc3F)ccc2OC[C@@H](C)N(C(C)=O)C[C@H]1C	-3	-1	0	0	11	12	x	x
COc1ccc(CN2C(=O)N(c3ccc(OC)cc3)C(=O)C2CC(=O)Nc2ccccc2)cc1 (configuration not stated)	-10	u	0	1.4*	-2	-2	-0.54	i
